Test results reported in ChEMBL document CHEMBL1177669, “Synthesis and biological study of 3-(phenylsulfonyl)thieno[2,3-e][1,2,3]triazolo[1,5-a]pyrimidines as potent and selective serotonin 5-HT6 receptor antagonists” (Bioorg Med Chem, 2010).

What was measured:
[1] = target: T1, 5-hydroxytryptamine receptor 6 (Homo sapiens, UniProt P50406); test: Antagonist activity at human recombinant 5HT6 receptor expressed in HEK293 cells assessed as inhibition of serotonin-induced cAMP production; type: functional, cell-based
T1 sequence (P50406 whole entry): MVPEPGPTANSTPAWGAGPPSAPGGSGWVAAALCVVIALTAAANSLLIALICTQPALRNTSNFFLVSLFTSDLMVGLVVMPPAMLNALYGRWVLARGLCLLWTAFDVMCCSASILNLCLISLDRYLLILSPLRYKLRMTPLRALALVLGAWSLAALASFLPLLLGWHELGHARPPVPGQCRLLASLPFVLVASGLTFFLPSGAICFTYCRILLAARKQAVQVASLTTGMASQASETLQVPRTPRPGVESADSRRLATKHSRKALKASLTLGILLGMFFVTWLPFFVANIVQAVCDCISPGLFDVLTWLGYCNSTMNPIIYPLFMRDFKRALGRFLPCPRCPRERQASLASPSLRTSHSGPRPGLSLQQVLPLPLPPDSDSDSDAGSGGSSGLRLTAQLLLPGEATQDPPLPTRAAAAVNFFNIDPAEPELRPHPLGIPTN
In short: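 HEK293 cells stably expressing recombinant human 5-HT6R, stimulated with serotonin. cAMP from adenylyl cyclase measured by LANCE. Compounds screened at 5 and 10 μM. IC50 determined for compounds giving more than 50% inhibition of cAMP synthesis at 5 μM.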

[2] = target: T1, 5-hydroxytryptamine receptor 6; test: Binding affinity to human recombinant 5HT6 receptor expressed in HEK293 cells by radioligand displacement assay; type: cell-based
In short: (§1)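 Competitive radioligand binding at the 5-HT6 receptor, run by MDS Pharma Services as part of a serotonin receptor panel. IC50 and Ki values derived.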

[3] = target: T1, 5-hydroxytryptamine receptor 6; test: Displacement of radioligand from human recombinant 5HT6 receptor in competitive radioligand binding assay
[4] = target: T1, 5-hydroxytryptamine receptor 6; test: Binding affinity to 5HT6 receptor; in short: as §1
[5] = target: T2, 5-hydroxytryptamine receptor 1A (Homo sapiens) (UniProt P08908); test: Binding affinity to 5HT1A receptor at 1 uM by radioligand displacement assay
T2 sequence (whole entry): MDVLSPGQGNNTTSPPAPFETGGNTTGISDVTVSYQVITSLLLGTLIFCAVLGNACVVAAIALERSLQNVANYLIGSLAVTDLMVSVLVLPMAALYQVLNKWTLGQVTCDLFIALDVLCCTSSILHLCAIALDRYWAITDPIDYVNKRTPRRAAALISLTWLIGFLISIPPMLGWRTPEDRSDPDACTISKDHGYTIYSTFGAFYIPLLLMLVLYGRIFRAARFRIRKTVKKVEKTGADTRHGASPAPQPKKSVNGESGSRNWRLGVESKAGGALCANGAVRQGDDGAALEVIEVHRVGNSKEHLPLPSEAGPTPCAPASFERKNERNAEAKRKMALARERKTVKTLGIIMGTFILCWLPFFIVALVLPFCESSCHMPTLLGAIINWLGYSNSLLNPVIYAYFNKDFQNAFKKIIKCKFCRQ
In short: (§2)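 Competitive radioligand binding run by MDS Pharma Services on a serotonin receptor panel. Test compound at 1 µM. Read-out is % displacement of radioligand from each receptor complex.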

[6] = target: 5-hydroxytryptamine receptor 1B (Homo sapiens) (UniProt P28222); test: Binding affinity to 5HT1B receptor at 1 uM by radioligand displacement assay; in short: as §2
5-hydroxytryptamine receptor 1B (Homo sapiens), sequence (P28222 whole entry): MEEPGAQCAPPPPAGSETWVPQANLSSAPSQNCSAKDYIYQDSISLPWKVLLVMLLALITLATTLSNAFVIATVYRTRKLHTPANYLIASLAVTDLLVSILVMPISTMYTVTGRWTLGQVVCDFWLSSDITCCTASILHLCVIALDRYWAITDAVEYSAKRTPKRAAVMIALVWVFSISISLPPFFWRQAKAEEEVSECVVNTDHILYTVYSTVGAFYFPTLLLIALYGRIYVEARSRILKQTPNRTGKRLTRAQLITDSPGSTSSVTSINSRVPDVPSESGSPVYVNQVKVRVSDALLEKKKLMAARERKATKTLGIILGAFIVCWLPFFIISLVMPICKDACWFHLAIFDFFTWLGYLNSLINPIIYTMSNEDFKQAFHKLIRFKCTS

[7] = target: 5-hydroxytryptamine receptor 2A (Homo sapiens) (UniProt P28223); test: Binding affinity to 5HT2A receptor at 1 uM by radioligand displacement assay; in short: as §2
5-hydroxytryptamine receptor 2A (Homo sapiens), sequence (P28223 whole entry): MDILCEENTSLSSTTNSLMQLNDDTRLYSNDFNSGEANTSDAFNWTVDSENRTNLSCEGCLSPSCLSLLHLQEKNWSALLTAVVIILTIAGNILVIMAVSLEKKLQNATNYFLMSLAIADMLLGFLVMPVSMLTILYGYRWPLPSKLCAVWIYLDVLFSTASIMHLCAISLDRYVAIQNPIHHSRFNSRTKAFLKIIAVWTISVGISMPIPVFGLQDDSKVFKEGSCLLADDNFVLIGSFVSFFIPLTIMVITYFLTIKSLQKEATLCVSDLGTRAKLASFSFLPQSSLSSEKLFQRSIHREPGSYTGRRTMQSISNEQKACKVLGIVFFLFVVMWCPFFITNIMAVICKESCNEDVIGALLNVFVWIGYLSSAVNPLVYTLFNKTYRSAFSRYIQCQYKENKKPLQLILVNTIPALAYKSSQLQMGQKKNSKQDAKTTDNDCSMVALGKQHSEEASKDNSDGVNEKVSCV

[8] = target: 5-hydroxytryptamine receptor 2B (Homo sapiens) (UniProt P41595); test: Binding affinity to 5HT2B receptor at 1 uM by radioligand displacement assay; in short: as §2
5-hydroxytryptamine receptor 2B (Homo sapiens), sequence (P41595 whole entry): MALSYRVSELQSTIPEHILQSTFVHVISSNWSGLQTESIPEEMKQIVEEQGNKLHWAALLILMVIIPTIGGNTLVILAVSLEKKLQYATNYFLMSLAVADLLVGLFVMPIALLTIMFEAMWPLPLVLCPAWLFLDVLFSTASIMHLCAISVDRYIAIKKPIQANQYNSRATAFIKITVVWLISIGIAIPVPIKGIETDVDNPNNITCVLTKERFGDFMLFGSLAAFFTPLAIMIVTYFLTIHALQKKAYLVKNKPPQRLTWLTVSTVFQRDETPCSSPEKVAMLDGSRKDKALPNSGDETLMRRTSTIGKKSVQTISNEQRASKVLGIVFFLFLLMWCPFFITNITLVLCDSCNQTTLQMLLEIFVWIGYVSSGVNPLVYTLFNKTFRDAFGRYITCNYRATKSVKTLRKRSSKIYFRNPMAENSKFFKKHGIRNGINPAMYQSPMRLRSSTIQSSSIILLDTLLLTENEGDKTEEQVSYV

[9] = target: T3, 5-hydroxytryptamine receptor 2C (Homo sapiens) (UniProt P28335); test: Binding affinity to 5HT2C receptor at 1 uM by radioligand displacement assay; in short: as §2
T3 sequence (whole entry): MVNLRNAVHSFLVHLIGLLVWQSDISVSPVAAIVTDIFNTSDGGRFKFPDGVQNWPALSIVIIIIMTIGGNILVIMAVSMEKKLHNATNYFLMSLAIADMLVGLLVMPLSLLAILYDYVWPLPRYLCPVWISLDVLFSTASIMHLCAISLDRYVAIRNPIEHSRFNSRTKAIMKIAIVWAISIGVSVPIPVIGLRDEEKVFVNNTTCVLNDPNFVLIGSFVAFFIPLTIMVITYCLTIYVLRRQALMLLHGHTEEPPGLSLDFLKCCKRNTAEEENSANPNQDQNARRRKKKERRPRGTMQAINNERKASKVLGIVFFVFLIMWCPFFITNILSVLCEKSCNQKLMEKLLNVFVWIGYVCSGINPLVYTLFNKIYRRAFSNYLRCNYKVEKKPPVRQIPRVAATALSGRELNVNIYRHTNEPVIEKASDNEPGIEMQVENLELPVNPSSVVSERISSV

[10] = target: T4, 5-hydroxytryptamine receptor 3A (Homo sapiens) (UniProt P46098); test: Binding affinity to 5HT3 receptor at 1 uM by radioligand displacement assay; in short: as §2
T4 sequence (whole entry): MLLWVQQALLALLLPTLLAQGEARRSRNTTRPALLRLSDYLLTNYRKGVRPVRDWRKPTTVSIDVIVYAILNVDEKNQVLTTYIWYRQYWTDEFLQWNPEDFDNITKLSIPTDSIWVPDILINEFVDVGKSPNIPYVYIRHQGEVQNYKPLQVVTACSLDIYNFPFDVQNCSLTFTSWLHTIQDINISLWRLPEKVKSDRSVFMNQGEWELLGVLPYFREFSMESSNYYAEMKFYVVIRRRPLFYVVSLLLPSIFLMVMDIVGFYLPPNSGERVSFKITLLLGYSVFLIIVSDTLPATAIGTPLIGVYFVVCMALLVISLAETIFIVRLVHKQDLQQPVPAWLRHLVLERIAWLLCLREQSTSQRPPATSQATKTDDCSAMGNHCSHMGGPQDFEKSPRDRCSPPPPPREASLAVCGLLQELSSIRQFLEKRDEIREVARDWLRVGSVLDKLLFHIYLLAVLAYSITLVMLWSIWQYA

[11] = target: 5-hydroxytryptamine receptor 4 (Homo sapiens) (UniProt Q13639); test: Binding affinity to 5HT4 receptor at 1 uM by radioligand displacement assay; in short: as §2
5-hydroxytryptamine receptor 4 (Homo sapiens), sequence (Q13639 whole entry): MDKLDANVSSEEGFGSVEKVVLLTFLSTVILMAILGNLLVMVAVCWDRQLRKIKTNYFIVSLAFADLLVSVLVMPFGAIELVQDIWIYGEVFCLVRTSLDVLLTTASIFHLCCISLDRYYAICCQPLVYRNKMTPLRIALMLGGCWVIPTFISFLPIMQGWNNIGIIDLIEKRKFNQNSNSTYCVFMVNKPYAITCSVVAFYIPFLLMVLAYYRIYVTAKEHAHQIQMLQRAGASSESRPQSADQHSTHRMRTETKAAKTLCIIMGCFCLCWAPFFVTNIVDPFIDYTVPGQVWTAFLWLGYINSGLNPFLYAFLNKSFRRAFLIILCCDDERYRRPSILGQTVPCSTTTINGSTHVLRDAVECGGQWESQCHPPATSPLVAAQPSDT

[12] = target: 5-hydroxytryptamine receptor 7 (Homo sapiens) (UniProt P34969); test: Binding affinity to 5HT7 receptor at 1 uM by radioligand displacement assay; in short: as §2
5-hydroxytryptamine receptor 7 (Homo sapiens), sequence (P34969 whole entry): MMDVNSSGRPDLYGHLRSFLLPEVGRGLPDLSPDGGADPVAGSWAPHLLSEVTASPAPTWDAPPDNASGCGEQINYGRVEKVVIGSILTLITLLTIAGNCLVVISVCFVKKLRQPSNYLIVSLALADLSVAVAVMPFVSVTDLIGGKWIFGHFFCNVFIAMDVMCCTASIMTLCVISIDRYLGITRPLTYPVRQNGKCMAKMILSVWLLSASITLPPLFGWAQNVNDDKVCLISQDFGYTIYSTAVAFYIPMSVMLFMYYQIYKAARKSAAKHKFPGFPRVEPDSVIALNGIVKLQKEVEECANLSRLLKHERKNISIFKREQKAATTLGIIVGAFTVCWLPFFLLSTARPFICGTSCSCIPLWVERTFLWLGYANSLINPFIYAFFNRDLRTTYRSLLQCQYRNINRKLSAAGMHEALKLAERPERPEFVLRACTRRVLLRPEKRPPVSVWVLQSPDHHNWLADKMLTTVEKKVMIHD

hERG (KCNH2) [13] = target: T5, hERG (KCNH2) (Homo sapiens, UniProt Q12809); test: Inhibition of human ERG at 30 uM by patch clamp assay
T5 sequence (Q12809 whole entry): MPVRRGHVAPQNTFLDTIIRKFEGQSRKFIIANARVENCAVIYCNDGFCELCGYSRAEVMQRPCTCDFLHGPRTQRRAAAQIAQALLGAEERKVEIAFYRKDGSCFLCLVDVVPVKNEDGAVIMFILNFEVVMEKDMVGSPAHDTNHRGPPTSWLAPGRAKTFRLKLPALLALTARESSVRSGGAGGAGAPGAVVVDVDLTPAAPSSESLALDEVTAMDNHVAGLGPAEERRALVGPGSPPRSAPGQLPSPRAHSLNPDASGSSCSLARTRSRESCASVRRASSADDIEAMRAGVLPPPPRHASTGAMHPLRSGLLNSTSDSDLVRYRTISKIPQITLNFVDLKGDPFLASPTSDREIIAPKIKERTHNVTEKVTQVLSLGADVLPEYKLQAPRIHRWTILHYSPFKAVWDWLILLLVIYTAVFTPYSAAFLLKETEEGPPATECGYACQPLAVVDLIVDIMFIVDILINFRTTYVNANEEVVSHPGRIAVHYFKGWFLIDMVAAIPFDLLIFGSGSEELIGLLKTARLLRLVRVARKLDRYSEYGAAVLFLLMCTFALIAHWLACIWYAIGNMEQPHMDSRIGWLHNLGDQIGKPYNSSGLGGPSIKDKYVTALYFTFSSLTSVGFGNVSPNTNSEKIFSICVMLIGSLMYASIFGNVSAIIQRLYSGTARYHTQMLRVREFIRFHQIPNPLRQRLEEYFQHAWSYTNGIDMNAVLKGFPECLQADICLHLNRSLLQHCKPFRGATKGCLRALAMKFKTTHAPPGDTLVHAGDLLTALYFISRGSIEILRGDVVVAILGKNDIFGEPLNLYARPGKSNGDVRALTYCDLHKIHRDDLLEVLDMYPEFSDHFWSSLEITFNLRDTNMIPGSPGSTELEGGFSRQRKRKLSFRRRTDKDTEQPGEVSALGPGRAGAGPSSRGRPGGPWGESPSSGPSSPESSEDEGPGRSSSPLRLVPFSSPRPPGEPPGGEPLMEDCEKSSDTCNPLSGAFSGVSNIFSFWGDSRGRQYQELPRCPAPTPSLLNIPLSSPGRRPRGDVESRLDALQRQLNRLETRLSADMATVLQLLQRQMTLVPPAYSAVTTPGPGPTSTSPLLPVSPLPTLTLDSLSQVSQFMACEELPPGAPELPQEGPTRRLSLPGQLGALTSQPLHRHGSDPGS
In short: (§3)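 hERG potassium channel inhibition measured by patch clamp, performed by MDS Pharma Services. Read-out is % inhibition at a single test concentration.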

[14] = target: T1, 5-hydroxytryptamine receptor 6; test: Binding affinity to human recombinant 5HT6 receptor expressed in HEK293 cells at 1 uM by radioligand displacement assay; type: cell-based; in short: as §2
hERG (KCNH2) [15] = target: T5, hERG (KCNH2); test: Inhibition of human ERG at 15 uM by patch clamp assay; in short: as §3

| IC50 [1] [µM] | IC50 [2] [µM] | Ki [2] [µM] | Structure (SMILES) | also measured |
| --- | --- | --- | --- | --- |
| 0.11 | 0.0036 | 0.0017 | O=S(=O)(c1ccccc1)c1nnn2c1nc(NCc1cccs1)c1sccc12 | – |
| – | > 0.03 | – | CN(C)c1nc2c(S(=O)(=O)c3ccccc3)nnn2c2ccsc12 | IC50 [3]: > 0.3 µM |
| – | 0.188 | 0.0875 | O=S(=O)(c1ccccc1)c1nnn2c1nc(N1CCCC1)c1sccc12 | – |
| 0.5 | > 0.03 | – | CN(Cc1cccnc1)c1nc2c(S(=O)(=O)c3ccccc3)nnn2c2ccsc12 | – |
| – | – | – | CCC(C)Nc1nc2c(S(=O)(=O)c3ccccc3)nnn2c2ccsc12 (stereo not given) | IC50 [4]: 0.0096 µM |
| 0.92 | 0.0075 | 0.0035 | CN(Cc1ccccc1)c1nc2c(S(=O)(=O)c3cccc(Cl)c3)nnn2c2ccsc12 | Activity [5]: 9%; Activity [6]: 3%; Activity [7]: 50%; Activity [8]: 46%; Activity [9]: 15%; Activity [10]: -3%; Activity [11]: 41%; Activity [12]: 6%; inhibition at 30 µM (hERG (KCNH2) [13]): 20%; Activity [14]: 106% |
| 0.87 | > 0.3 | – | CN(C)CCN(C)c1nc2c(S(=O)(=O)c3ccccc3)nnn2c2ccsc12 | – |
| 1.25 | 0.0317 | 0.0147 | O=S(=O)(c1cccc(Cl)c1)c1nnn2c1nc(NCc1cccnc1)c1sccc12 | – |
| 0.2 | 0.0069 | 0.0032 | O=S(=O)(c1ccccc1)c1nnn2c1nc(NC1CCCCC1)c1sccc12 | – |
| – | > 0.3 | – | CN(C)CCNc1nc2c(S(=O)(=O)c3ccccc3)nnn2c2ccsc12 | – |
| 1.22 | 0.0991 | 0.046 | Cc1ccc(C)c(S(=O)(=O)c2nnn3c2nc(N)c2sccc23)c1 | – |
| 0.17 | 0.005 | 0.0023 | CN(Cc1ccccc1)c1nc2c(S(=O)(=O)c3ccccc3)nnn2c2ccsc12 | Activity [5]: 2%; Activity [6]: 1%; Activity [7]: 15%; Activity [8]: 12%; Activity [9]: 2%; Activity [10]: -7%; Activity [11]: 33%; Activity [12]: -2%; inhibition at 15 µM (hERG (KCNH2) [15]): 20%; Activity [14]: 103% |
| 0.04 | 0.0061 | 0.0028 | O=S(=O)(c1ccccc1)c1nnn2c1nc(NCc1ccco1)c1sccc12 | – |
| 0.35 | 0.0283 | – | Cc1ccc(C)c(S(=O)(=O)c2nnn3c2nc(NC(C)C)c2sccc23)c1 | – |
| – | 0.0343 | 0.0159 | CC(C)CCNc1nc2c(S(=O)(=O)c3ccc(Br)cc3)nnn2c2ccsc12 | – |
| 0.26 | > 0.03 | – | O=S(=O)(c1ccccc1)c1nnn2c1nc(NCc1cccnc1)c1sccc12 | – |
| 0.14 | 0.0119 | 0.0055 | O=S(=O)(c1ccccc1)c1nnn2c1nc(NC1CCCC1)c1sccc12 | – |
| – | 0.221 | 0.103 | CC(Nc1nc2c(S(=O)(=O)c3ccccc3)nnn2c2ccsc12)C12CC3CC(CC(C3)C1)C2 (stereo not given) | – |
| 0.37 | 0.065 | 0.0302 | CC(C)Nc1nc2c(S(=O)(=O)c3ccccc3)nnn2c2ccsc12 | – |
| 0.063 | 0.0175 | 0.0081 | O=S(=O)(c1ccccc1)c1nnn2c1nc(NCC1CCCO1)c1sccc12 (stereo not given) | – |
| – | 0.0621 | 0.0288 | O=S(=O)(c1ccc(Br)cc1)c1nnn2c1nc(NCc1ccc3c(c1)OCO3)c1sccc12 | – |
